Test results published in ChEMBL document CHEMBL4038321, “Design, Synthesis, and Pharmacokinetics of a Bone-Targeting Dual-Action Prodrug for the Treatment of Osteoporosis” (J Med Chem, 2017).

Key:
Bone [1] = experiment: Drug uptake in Sprague-Dawley rat bone at 8.9 uCi, iv administered as bolus dose after 28 days; type: ADME, organism-based, Bone element; conditions: in vivo, 672 h
Procedure, shortened: (§1)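 Female Sprague Dawley rats, about 13 weeks old, in five groups of three. Single IV tail-vein bolus of mixed 3H-conjugate (8.90 µCi/rat) and 14C-conjugate (1.77 µCi/rat), total dose 5.0 mg/kg. Vehicle was 10% Poloxamer 188, brought to pH 8.0 with NaHCO3, then diluted with an equal volume of PBS. Groups were killed at 6 h, 1, 7, 14 and 28 days. Tissues and femurs were incinerated in a biological oxidizer. Values are % of administered dose, with skeleton taken as 8% of body weight, averaged over three rats.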

Heart [2] = experiment: Drug uptake in Sprague-Dawley rat heart at 8.9 uCi, iv administered as bolus dose after 6 hrs; type: ADME, organism-based; conditions: in vivo; procedure, shortened: as §1
Plasma [3] = experiment: Drug metabolism in rat plasma assessed as tritium label liberation preincubated with rat plasma followed by bovine bone powder addition measured after 30 mins; type: ADME, cell-free; conditions: 0.5 h
Procedure, shortened: (§2)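 Tritium-labelled conjugate incubated in rat plasma at 37 °C. At fixed times the incubate was stirred with bovine bone powder to adsorb intact conjugate and any cleaved bisphosphonate. Unbound radioactivity in the supernatant was then counted as liberated label.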

Liver [4] = experiment: Drug uptake in Sprague-Dawley rat liver at 8.9 uCi, iv administered as bolus dose after 14 days; type: ADME, organism-based; conditions: in vivo, 336 h; procedure, shortened: as §1
Spleen [5] = experiment: Drug uptake in Sprague-Dawley rat spleen at 8.9 uCi, iv administered as bolus dose after 1 day; type: ADME, organism-based; conditions: in vivo, 24 h
Procedure, shortened: (§3)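 Female Sprague Dawley rats, about 13 weeks old on arrival, in five groups of three. Single IV tail-vein bolus of mixed [3H]- and [14C]-labelled conjugate (8.90 and 1.77 µCi/rat), total 5.0 mg/kg. Vehicle was 10% Poloxamer 188 adjusted to pH 8.0 with NaHCO3, then diluted with an equal volume of PBS. Groups killed at 6 h, 1, 7, 14 and 28 days. Spleen radioactivity measured by oxidizer incineration and reported as percent of administered dose, averaged over three rats.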

Rattus norvegicus [6] = experiment: Toxicity in Sprague-Dawley rat assessed as behavioral change at 8.9 uCi, iv administered as bolus dose after 28 dyas; type: organism-based; conditions: in vivo
Procedure, shortened: (§4)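 Same dual-label study: female Sprague Dawley rats got one IV tail-vein bolus of [3H] (8.90 µCi) plus [14C] (1.77 µCi) conjugate, total 5.0 mg/kg, in Poloxamer 188/PBS vehicle at pH 8.0. Groups of three were sacrificed up to 28 days after dosing.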

Bone [7] = experiment: Drug uptake in Sprague-Dawley rat bone at 8.9 uCi, iv administered as bolus dose after 14 days; type: ADME, organism-based, Bone element; conditions: in vivo, 336 h; procedure, shortened: as §1
Bone [8] = experiment: Drug uptake in Sprague-Dawley rat bone at 8.9 uCi, iv administered as bolus dose after 6 hrs; type: ADME, organism-based, Bone element; conditions: in vivo; procedure, shortened: as §1
Kidney [9] = experiment: Drug uptake in Sprague-Dawley rat kidney at 8.9 uCi, iv administered as bolus dose after 7 days; type: ADME, organism-based; conditions: in vivo, 168 h; procedure, shortened: as §1
Brain [10] = experiment: Drug uptake in Sprague-Dawley rat brain at 8.9 uCi, iv administered as bolus dose after 1 day; type: ADME, organism-based; conditions: in vivo, 24 h; procedure, shortened: as §1
Kidney [11] = experiment: Drug uptake in Sprague-Dawley rat kidney at 8.9 uCi, iv administered as bolus dose after 6 hrs; type: ADME, organism-based; conditions: in vivo; procedure, shortened: as §1
Liver [12] = experiment: Drug uptake in Sprague-Dawley rat liver at 8.9 uCi, iv administered as bolus dose after 1 day; type: ADME, organism-based; conditions: in vivo, 24 h; procedure, shortened: as §1
Spleen [13] = experiment: Drug uptake in Sprague-Dawley rat spleen at 8.9 uCi, iv administered as bolus dose after 28 days; type: ADME, organism-based; conditions: in vivo, 672 h; procedure, shortened: as §3
Liver [14] = experiment: Drug uptake in Sprague-Dawley rat liver at 31 uCi, iv after 6 hrs by scintillation counting method; type: ADME, organism-based; conditions: in vivo
Procedure, shortened: (§5)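 Three female Sprague Dawley rats, about 23 weeks old. IV tail-vein dose of 5 mg/kg 3H-conjugate (31.0 µCi/rat) in 10% Poloxamer 188, pH 8.0 with NaHCO3, diluted 1:1 with PBS. Blood was drawn at 0.5 to 6 h. At 6 h tissues, including long bones, were taken and analysed for radioactivity by oxidation and scintillation counting.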

Rattus norvegicus [15] = experiment: Toxicity in Sprague-Dawley rat assessed as unusual reaction at 8.9 uCi, iv administered as bolus dose after 28 dyas; type: organism-based; conditions: in vivo; procedure, shortened: as §4
Kidney [16] = experiment: Drug uptake in Sprague-Dawley rat kidney at 8.9 uCi, iv administered as bolus dose after 14 days; type: ADME, organism-based; conditions: in vivo, 336 h; procedure, shortened: as §1
Liver [17] = experiment: Drug uptake in Sprague-Dawley rat liver at 8.9 uCi, iv administered as bolus dose after 6 hrs; type: ADME, organism-based; conditions: in vivo; procedure, shortened: as §1
Liver [18] = experiment: Drug uptake in Sprague-Dawley rat liver at 8.9 uCi, iv administered as bolus dose after 28 days; type: ADME, organism-based; conditions: in vivo, 672 h; procedure, shortened: as §1
Brain [19] = experiment: Drug uptake in Sprague-Dawley rat brain at 8.9 uCi, iv administered as bolus dose after 6 hrs; type: ADME, organism-based; conditions: in vivo; procedure, shortened: as §1
Bone [20] = experiment: Drug uptake in Sprague-Dawley rat bone at 31 uCi, iv after 6 hrs by scintillation counting method; type: ADME, organism-based, Bone element; conditions: in vivo; procedure, shortened: as §5
Heart [21] = experiment: Drug uptake in Sprague-Dawley rat heart at 8.9 uCi, iv administered as bolus dose after 7 days; type: ADME, organism-based; conditions: in vivo, 168 h; procedure, shortened: as §1
Spleen [22] = experiment: Drug uptake in Sprague-Dawley rat spleen at 8.9 uCi, iv administered as bolus dose after 6 hrs; type: ADME, organism-based; conditions: in vivo; procedure, shortened: as §3
Plasma [23] = experiment: Drug metabolism in rat plasma assessed as tritium label liberation preincubated with rat plasma followed by bovine bone powder addition measured after 4 hrs; type: ADME, cell-free; procedure, shortened: as §2
Spleen [24] = experiment: Drug uptake in Sprague-Dawley rat spleen at 8.9 uCi, iv administered as bolus dose after 14 days; type: ADME, organism-based; conditions: in vivo, 336 h; procedure, shortened: as §3
Liver [25] = experiment: Drug uptake in Sprague-Dawley rat liver at 8.9 uCi, iv administered as bolus dose after 7 days; type: ADME, organism-based; conditions: in vivo, 168 h; procedure, shortened: as §1
Kidney [26] = experiment: Drug uptake in Sprague-Dawley rat kidney at 8.9 uCi, iv administered as bolus dose after 28 days; type: ADME, organism-based; conditions: in vivo, 672 h; procedure, shortened: as §1
Spleen [27] = experiment: Drug uptake in Sprague-Dawley rat spleen at 8.9 uCi, iv administered as bolus dose after 7 days; type: ADME, organism-based; conditions: in vivo, 168 h; procedure, shortened: as §3
Kidney [28] = experiment: Drug uptake in Sprague-Dawley rat kidney at 8.9 uCi, iv administered as bolus dose after 1 day; type: ADME, organism-based; conditions: in vivo, 24 h; procedure, shortened: as §1
Plasma [29] = experiment: Drug metabolism in rat plasma assessed as tritium label liberation preincubated with rat plasma followed by bovine bone powder addition measured after 24 hrs; type: ADME, cell-free; procedure, shortened: as §2
Serum = experiment: Drug metabolism in rat serum assessed as tritium label liberation preincubated with bovine bone powder followed by rat serum addition measured after 24 hrs; type: ADME, cell-free
Procedure, shortened: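 Tritium-labelled conjugate first bound to bovine bone powder for 30 min in buffer. The powder was filtered, resuspended and incubated in fresh rat serum. Buffer and inactivated serum were run alongside. Tritium liberated after 24 h was measured.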

[30] = Drug metabolism in rat plasma at 100 uM measured after 24 hrs by HPLC analysis; type: ADME, cell-free; conditions: read-out: Drug metabolism
Procedure, shortened: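 Conjugate incubated in rat plasma at 37 °C for 24 h and compared with inactivated control plasma. Aliquots were taken at 0, 1, 2, 4 and 24 h and quenched with methanol containing 1.0 M HCl, then centrifuged. Remaining conjugate in the supernatant was quantified by reverse-phase HPLC with UV detection at 254 nm.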

Bone [31] = experiment: Drug uptake in Sprague-Dawley rat bone at 8.9 uCi, iv administered as bolus dose after 7 days; type: ADME, organism-based, Bone element; conditions: in vivo, 168 h; procedure, shortened: as §1
Heart [32] = experiment: Drug uptake in Sprague-Dawley rat heart at 8.9 uCi, iv administered as bolus dose after 1 day; type: ADME, organism-based; conditions: in vivo, 24 h; procedure, shortened: as §1
Rattus norvegicus [33] = experiment: Toxicity in Sprague-Dawley rat at 31 uCi, iv administered via tail vein after 6 hrs; type: organism-based; conditions: in vivo
Procedure, shortened: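 Three female Sprague Dawley rats, about 23 weeks old on arrival, received an IV tail-vein injection of 5 mg/kg conjugate with 31.0 µCi [3H] per rat. Vehicle was 10% Poloxamer 188 adjusted to pH 8.0 with NaHCO3 and diluted 1:1 with PBS. Tolerability was observed over 6 h with blood sampling, and the study ended at 6 h.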

Bone [34] = experiment: Drug uptake in Sprague-Dawley rat bone at 8.9 uCi, iv administered as bolus dose after 1 day; type: ADME, organism-based, Bone element; conditions: in vivo, 24 h; procedure, shortened: as §1

For `[3H]c1ccc(C(F)(F)[C@@H](/C=C/[C@H]2CCC(=O)N2CCCCCCC(=O)OCC)OC(=O)Cc2ccc(COC(=O)N[C@@H](CC(C)C)C(=O)N[C@@H](CCCNC(=N)N)C(=O)Nc3ccc(COC(=O)NCCCC(O)(P(=O)(O)O)P(=O)(O)O)cc3)cc2)cc1`, the Drug uptake (Bone [1]) was 0.74 %ID, the Drug uptake (Heart [2]) was 0.025 %ID and the Drug metabolism (Plasma [3]) was 27%. The Drug uptake (Liver [4]) was 0.3 %ID, the Drug uptake (Spleen [5]) was 0.22 %ID and the Activity (Rattus norvegicus [6]) was “Non-Toxic”. It also gave a Drug uptake (Bone [7]) of 0.8 %ID, a Drug uptake (Bone [8]) of 2.1 %ID and a Drug uptake (Kidney [9]) of 0.053 %ID. The Drug uptake (Brain [10]) was 0.025 %ID, the Drug uptake (Kidney [11]) was 0.21 %ID and the Drug uptake (Liver [12]) was 2.33 %ID. The Drug uptake (Spleen [13]) was 0.037 %ID, the Drug uptake (Liver [14]) was “Active” and the Activity (Rattus norvegicus [15]) was “Non-Toxic”. It also gave a Drug uptake (Kidney [16]) of 0.026 %ID, a Drug uptake (Liver [17]) of 8.95 %ID and a Drug uptake (Liver [18]) of 0.08 %ID. For the same compound, the Drug uptake (Brain [19]) was 0.022 %ID, the Drug uptake (Bone [20]) was 2.5 %ID and the Drug uptake (Heart [21]) was 0.014 %ID. The Drug uptake (Spleen [22]) was 0.35 %ID, the Drug metabolism (Plasma [23]) was 44% and the Drug uptake (Spleen [24]) was 0.039 %ID. It also gave a Drug uptake (Liver [25]) of 0.48 %ID, a Drug uptake (Kidney [26]) of 0.017 %ID and a Drug uptake (Spleen [27]) of 0.076 %ID. For the same compound, the Drug uptake (Kidney [28]) was 0.11 %ID, the Drug metabolism (Plasma [29]) was 53% and the Drug metabolism (Serum) was < 3%. The metabolised at 24 h, 100 µM [30] was 55%, the Drug uptake (Bone [31]) was 1.3 %ID and the Drug uptake (Heart [32]) was 0.021 %ID. The Activity (Rattus norvegicus [33]) was “Toxic” and the Drug uptake (Bone [34]) was 2.12 %ID.
